Measurements taken from ChEMBL document CHEMBL2429802, “Cytotoxic oxepinochromenone and flavonoids from the flower buds of Rosa rugosa” (J Nat Prod, 2013).

Assays:
Type in all cases: functional, cell-based
[1] = tested on: MCF7; assay: Cytotoxicity against human MCF7 cells assessed as growth inhibition after 72 hrs by MTT assay; conditions: MCF7, 72 h
Procedure, shortened: (§1)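 2500 cells per well seeded in MEM medium and incubated 24 h. Medium then replaced with fresh medium containing compound at 100 to 1.5625 μM (six 2-fold dilutions). OD595 read after MTT on control wells at 0 and 72 h and on treated wells at 72 h. IC50 taken as the concentration inhibiting 50% of cell growth. Paclitaxel served as positive control.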

[2] = tested on: PC-3; assay: Cytotoxicity against human PC3 cells assessed as growth inhibition after 72 hrs by MTT assay; conditions: PC-3, 72 h; procedure, shortened: as §1
[3] = Cytotoxicity against human SH-SY5Y cells assessed as growth inhibition after 72 hrs by MTT assay; procedure, shortened: as §1
[4] = tested on: A549; assay: Cytotoxicity against human A549 cells assessed as growth inhibition after 72 hrs by MTT assay; conditions: A549, 72 h; procedure, shortened: as §1
[5] = tested on: NB-4; assay: Cytotoxicity against human NB4 cells assessed as growth inhibition after 72 hrs by MTT assay; conditions: NB-4, 72 h; procedure, shortened: as §1

Row | Compound | IC50 [1] | IC50 [2] | IC50 [3] | IC50 [4] | IC50 [5]
1 | COC(=O)c1cc(O)cc2oc(-c3ccc(OC)cc3)cc(=O)c12 | 2.3 µM | 4.8 µM | 2.5 µM | 6.7 µM | 2.2 µM
2 | COc1c(O)ccc(C/C=C/c2ccc3c(c2)OCO3)c1OC | > 10 µM | > 10 µM | > 10 µM | > 10 µM | > 10 µM
3 | COc1cc2c(=O)cc(-c3ccc(O)c(O)c3)oc2c(C(C)=O)c1OC | 2.8 µM | 8.4 µM | 4.3 µM | 1.2 µM | 3.6 µM
4 | COc1cc2c(cc1OC)[C@@H](O)[C@H](c1ccc(O)cc1)CO2 | > 10 µM | > 10 µM | > 10 µM | > 10 µM | > 10 µM
5 | O=C(OC[C@H]1O[C@@H](Oc2c(-c3ccc(O)cc3)oc3cc(O)cc(O)c3c2=O)[C@H](O)[C@@H](O)[C@@H]1O)c1ccc(O)cc1 | 7.3 µM | > 10 µM | 8.2 µM | > 10 µM | 4.7 µM
6 | COc1cc(/C=C/Cc2ccc(O)c(OC)c2OC)cc2c1OCO2 | > 10 µM | > 10 µM | > 10 µM | > 10 µM | > 10 µM
7 | COC(=O)[C@@]1(O)c2c(oc(-c3ccc(O)cc3)cc2=O)OC=C[C@@H]1O | > 10 µM | 6.8 µM | > 10 µM | 7.2 µM | > 10 µM
8 | COc1ccc2c(c1CCO)O[C@@H](c1ccc(O)cc1O)CC2 | > 10 µM | > 10 µM | > 10 µM | > 10 µM | > 10 µM
9 | CC(=O)O[C@H]1C(=O)[C@@]2(C)[C@H]([C@H](OC(=O)c3ccccc3)[C@]3(O)C[C@H](OC(=O)[C@H](O)[C@@H](NC(=O)c4ccccc4)c4ccccc4)C(C)=C1C3(C)C)[C@]1(OC(C)=O)CO[C@@H]1C[C@@H]2O [PACLITAXEL] |  |  | 0.2 µM |  | 
10 | COc1ccc([C@@H]2COc3cc(OC)c(O)cc3[C@H]2O)cc1 | > 10 µM | > 10 µM | > 10 µM | > 10 µM | > 10 µM
